Published values collected from several papers.
Each line is one published result; the experiments were not run side by side.
Read-out: enzyme activity
Mode: inhibitor
rep main protease: Replicase polyprotein 1ab, main protease (rep, Severe acute respiratory syndrome coronavirus 2, UniProt P0DTD1)
rep papain-like protease: Replicase polyprotein 1ab, papain-like protease (rep, Severe acute respiratory syndrome coronavirus 2, UniProt P0DTD1)

CCc1ccc(NC(=O)c2cc3c(=O)n4ccccc4nc3n2C)cc1  inhibition (rep main protease; 1 mM): 76%
COc1cc(O)c2c(c1)OC/C(=C\c1ccc(O)cc1)C2=O  inhibition (rep main protease; 20 µM): 16.7%
O=c1cc(-c2ccccc2)oc2cc(O)c(O)c(O)c12  inhibition (rep main protease; 100 µM): 99.4%
COc1cc(-c2oc3cc(O)cc(O)c3c(=O)c2O)ccc1O  inhibition (rep main protease; FRET; 10 µM, 10 min): 25 to 50%
O=C(Nc1ccccc1F)c1cc2c(=O)n3ccccc3nc2n1Cc1ccccc1  inhibition (rep main protease; 1 mM): 71%
O=C1C=C(O)C(=O)c2ccccc21  inhibition (rep main protease; 10 µM): -1.7%
O=C(O)/C=C/c1ccc(O)c(O)c1  inhibition (rep main protease; FRET; 10 µM, 10 min): < 25%
C[C@@H]1O[C@@H](OC[C@H]2O[C@@H](OCCc3ccc(O)c(O)c3)[C@H](OC(=O)/C=C/c3ccc(O)c(O)c3)[C@@H](O)[C@@H]2O)[C@H](O)[C@H](O)[C@H]1O  inhibition (rep papain-like protease; 50 µM): 2.5%
Cc1ccc(NC(=O)c2cc3c(=O)n4cccc(C)c4nc3n2C)cc1Cl  inhibition (rep main protease; 1 µM): 6.4%
O=c1c(O)c(-c2cc(O)c(O)c(O)c2)oc2cc(O)ccc12  inhibition (rep main protease; 10 µM): 62.5%
O=c1c(O)c(-c2ccc(O)cc2)oc2cc(O)cc(O)c12  inhibition (rep main protease; FRET; 10 µM, 10 min): 45%
CC1=CC(=O)c2c(O)cccc2C1=O  inhibition (rep main protease; 10 µM): 7.7%
COc1cc([C@H]2OC[C@H]3[C@@H]2CO[C@H]3c2ccc(OC)c(OC)c2)ccc1O  inhibition (rep main protease; 100 µM): 11.4%
Cc1ccc(NC(=O)Nc2cccnc2)cc1Cl  inhibition (rep main protease; 20 µM): -7.73%
O=C(O)[C@H]1O[C@@H](Oc2cc3oc(-c4ccc(O)cc4)cc(=O)c3c(O)c2O)[C@H](O)[C@@H](O)[C@@H]1O  inhibition (rep main protease; 100 µM): 76.8%
Clc1nc2ccccc2cc1/C=N\c1ccc(-c2nc3ccccc3[nH]2)cc1  inhibition (rep papain-like protease; 100 µM): 25.3%
O=C(Oc1cncc(Cl)c1)c1cc2cc(Cl)ccc2[nH]1  inhibition (rep main protease; fluorescence; 10 µM, pH 7.2): 100%
Cn1c(C(=O)Nc2ccc(Cl)cc2)cc2c(=O)n3ccccc3nc21  inhibition (rep main protease; 10 µM): 14%
Oc1cc2c(cc1O)[C@H]1c3ccccc3CN[C@@H]1CC2 (racemic)  inhibition (rep main protease; 20 µM): -15.1%
O=C(Oc1cncc(Br)c1)c1cccc2[nH]ccc12  inhibition (rep main protease; fluorescence; 10 µM, pH 7.2): 100%
CC(C)=CCc1cc(-c2oc3cc(O)cc(O)c3c(=O)c2O)ccc1O  inhibition (rep papain-like protease; 8 µM): 59.9%
O=C(CSc1nnc2c(n1)[nH]c1ccccc12)Nc1cccc(S(=O)(=O)N2CCOCC2)c1  inhibition (rep main protease; 100 µg/mL): 0%
Cc1cccn2c(=O)c3cc(C(=O)Nc4ccc(N(C)C)cc4)n(C)c3nc12  inhibition (rep main protease; 100 µM): 33%
C/C=C1\C(OC2OC(CO)C(O)C(O)C2O)OC=C(C(=O)OC)C1CC(=O)OCCc1ccc(O)c(O)c1 (stereo not drawn)  inhibition (rep main protease; 20 µM): 93.8%
O=c1n(-c2ccc(F)cc2)nc2n1CCCN2  inhibition (rep main protease; 20 µM): 10.2%
CCN(CC)C(=S)SSC(=S)N(CC)CC  inhibition (rep main protease; fluorescence; 10 µM, pH 7.2): 100%
COc1c(O)cc(O)c2c(=O)cc(-c3ccccc3)oc12  inhibition (rep papain-like protease; 50 µM): 52%
Cc1ccc2nc(Cl)c(C=Nc3cc(Br)ccn3)cc2c1  inhibition (rep papain-like protease; 10 µM): 4.6%
O=C(O)c1cc(O)c2c(c1)C(=O)c1cccc(O)c1C2=O  inhibition (rep main protease; 10 µM): 7.8%
CN(C(=O)[C@H](Cc1ccccc1)NC(=O)OCc1ccccc1)N(C#N)CCC(N)=O  inhibition (rep main protease; fluorescence; 50 µM, pH 7.2): 100%
Cc1cc(O)c2c(=O)c3c(O)cc(O)c4c5c(O)cc(O)c6c(=O)c7c(O)cc(C)c8c1c2c(c34)c(c78)c65  inhibition (rep main protease; 20 µM): 31.5%
COc1cc(C[C@@H](C)[C@@H](C)Cc2ccc(O)c(OC)c2)ccc1O  inhibition (rep papain-like protease; FRET; 8 µM): 56.4%
O=C(CCc1ccccc1)Nc1ccc2c(c1)C(=O)OC2  inhibition (rep main protease; 20 µM): -0.804%
Cn1c(C(=O)Nc2ccc3c(c2)OCCO3)cc2c(=O)n3ccccc3nc21  inhibition (rep main protease; 1 µM): 31%
Cc1cc(O)c2c(c1)C(=O)C=CC2=O  inhibition (rep main protease; 10 µM): 103%
COC(=O)C1=CO[C@@H](O[C@@H]2O[C@H](CO)[C@@H](O)[C@H](O)[C@H]2O)[C@@H]2[C@@H](C)[C@@H](O)C[C@H]12  inhibition (rep main protease; 100 µM): 10.6%
Cc1cccc(NC2CS(=O)(=O)CC2O)c1 (stereo not drawn)  inhibition (rep main protease; 20 µM): 7.43%
COc1ccc2nc(Cl)c(/C=N/c3ccc(-c4nc5ccccc5[nH]4)cc3)cc2c1  inhibition (rep papain-like protease; 10 µM): 2.1%
O=C1C=CC(=O)c2ccccc21  inhibition (rep main protease; 1 µM): 90.5%
O=C(/C=C/c1ccc2ncccc2c1)N1CCC[C@@]2(CCN(C(=O)c3cc(=O)[nH]c(=O)[nH]3)C2)C1  inhibition (rep main protease; 5 µM): 18%
CCOC(=O)COc1cc(C)cc2c1C(=O)C=CC2=O  inhibition (rep main protease; 0.1 µM): 29.6%
O=C(O)c1cc(O)c2c(c1)C([C@@H]1c3cc(C(=O)O)cc(O)c3C(=O)c3c(O[C@H]4O[C@H](CO)[C@@H](O)[C@H](O)[C@H]4O)cccc31)c1cccc(O[C@H]3O[C@H](CO)[C@@H](O)[C@H](O)[C@H]3O)c1C2=O (stereo partly drawn)  inhibition (rep main protease; 20 µM): 103%
O=C(O)c1ccc(O)c(O)c1  inhibition (rep main protease; FRET; 10 µM, 10 min): < 25%
Clc1nc2ccccc2cc1/C=N\c1ccc(Br)nc1  inhibition (rep papain-like protease; 100 µM): 6.2%
COc1cccc2c1C(=O)C(C(C)=O)=CC2=O  inhibition (rep main protease; 10 µM): 96.1%
Cc1ncc(/C=C\C(=O)N2C[C@@H](NC(=O)c3ccc[nH]c3=O)CC3(CCOCC3)C2)c(=O)[nH]1  inhibition (rep main protease; 5 µM): 15.5%
O=c1cc(-c2ccc(O)cc2)oc2cc(O)c(O)c(O)c12  inhibition (rep main protease; 10 µM): 90.7%
O=[N+]([O-])c1cccc(-c2nc(O)c3ccccc3n2)c1  inhibition (rep main protease; 20 µM): 22.3%
Cc1cc(NC(=O)c2cc3c(=O)n4cccc(C)c4nc3n2C)ccc1Br  inhibition (rep main protease; 1 µM): 14%
NC(=O)CCOC1CCN(C(c2ccccc2)c2ccccc2)CC1  inhibition (rep main protease; 20 µM): 11.5%
NC(=O)c1ccc(/C=C/C(=O)N2CCC[C@@]3(CCN(C(=O)[C@@H]4CC(=O)NC(=O)N4)C3)C2)cc1  inhibition (rep main protease; 5 µM): 14.7%
